Results: ChEMBL document CHEMBL2203280, “Bicyclic peptidomimetics targeting secreted aspartic protease 2 (SAP2) from Candida albicans reveal a constrained inhibitory chemotype” (Bioorg Med Chem, 2012)

These compounds were tested against T1, Secreted aspartic protease 2 (Candida albicans, UniProt P0CS83) (assay: Inhibition of candida albicans SAP2 using 0.05% BSA as substrate by spectrophotometric analysis).
In short: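 SAP2 incubated with inhibitor in 0.05% (w/v) BSA substrate, 50 mM sodium citrate pH 3.2, for 30 min at 37 °C. Stopped with 10% (w/v) TCA, held on ice 30 min, centrifuged 3000 g 10 min. Supernatant A280 read against 0.05% BSA in citrate blank. ΔOD per min taken at six inhibitor concentrations, including 5, 1 and 0.1 nM. Pepstatin A run at matching concentrations.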

T1 sequence (P0CS83 whole entry): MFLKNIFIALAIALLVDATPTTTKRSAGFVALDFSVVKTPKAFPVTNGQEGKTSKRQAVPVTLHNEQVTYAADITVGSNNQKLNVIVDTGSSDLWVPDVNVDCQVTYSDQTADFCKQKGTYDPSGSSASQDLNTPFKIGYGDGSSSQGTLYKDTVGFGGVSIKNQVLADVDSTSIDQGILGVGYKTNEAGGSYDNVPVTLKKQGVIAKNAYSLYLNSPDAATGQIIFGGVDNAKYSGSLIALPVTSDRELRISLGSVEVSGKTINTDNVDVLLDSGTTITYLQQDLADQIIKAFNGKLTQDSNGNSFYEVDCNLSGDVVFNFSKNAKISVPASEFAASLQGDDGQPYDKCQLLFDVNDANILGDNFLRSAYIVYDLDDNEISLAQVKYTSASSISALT

COC(=O)[C@@H](CC(C)C)N1C[C@H]2O[C@H](C(=O)N3CCCCC3)[C@H](O2)C1=O and COC(=O)[C@H](CC(C)C)N1C[C@@H]2O[C@@H](C(=O)N3CCCCC3)[C@@H](O2)C1=O are within 1.5-fold of each other in IC50: 740 nM for the first, 900 nM for the second.

Compared with COC(=O)[C@H](CC(C)C)N1C[C@H]2O[C@H](C(=O)N3CCCCC3)[C@H](O2)C1=O, COC(=O)[C@@H](CC(C)C)N1C[C@@H]2O[C@@H](C(=O)N3CCCCC3)[C@@H](O2)C1=O is lower in IC50: over 10000 nM for the first, 890 nM for the second.

Going from CC(C)CC(=O)N[C@H](C(=O)N[C@H](C(=O)N[C@@H](CC(C)C)[C@@H](O)CC(=O)N[C@@H](C)C(=O)N[C@@H](CC(C)C)[C@@H](O)CC(=O)O)C(C)C)C(C)C [PEPSTATIN] to CC(C)C[C@@H](CO)NC(=O)C1O[C@@H]2CN(Cc3ccccc3)C(=O)[C@H]1O2 (stereo partly drawn), the IC50 rises from 90 nM to 1100 nM (12-fold). The first is the more potent here.

Going from O=C([C@@H]1O[C@H]2CN(Cc3ccccc3)C(=O)[C@@H]1O2)N1CCCCC1 to O=C([C@H]1O[C@@H]2CN(Cc3ccccc3)C(=O)[C@H]1O2)N1CCCCC1, the IC50 rises from 30 nM to 980 nM (33-fold).

First: CC(C)C[C@H](CO)NC(=O)C1O[C@@H]2CN(Cc3ccccc3)C(=O)[C@H]1O2 (stereo partly drawn)
Second: CC(C)C[C@@H](CO)NC(=O)C1O[C@H]2CN(Cc3ccccc3)C(=O)[C@@H]1O2 (stereo partly drawn)
The IC50 of the first is higher: over 10000 nM for the first, 550 nM for the second. The second is the more potent here.

Compound CC(C)C[C@H](CO)NC(=O)C1O[C@H]2CN(Cc3ccccc3)C(=O)[C@@H]1O2 (stereo partly drawn) has an IC50 of over 10000 nM.

The compounds below were run against Secreted aspartic protease 2 (Candida albicans) (UniProt P0CS83) (assay: Ratio of pepstatin A IC50 to compound IC50 for candida albicans SAP2 by spectrophotometric analysis).
Secreted aspartic protease 2 (Candida albicans), sequence (P0CS83 57-398 limits assumed): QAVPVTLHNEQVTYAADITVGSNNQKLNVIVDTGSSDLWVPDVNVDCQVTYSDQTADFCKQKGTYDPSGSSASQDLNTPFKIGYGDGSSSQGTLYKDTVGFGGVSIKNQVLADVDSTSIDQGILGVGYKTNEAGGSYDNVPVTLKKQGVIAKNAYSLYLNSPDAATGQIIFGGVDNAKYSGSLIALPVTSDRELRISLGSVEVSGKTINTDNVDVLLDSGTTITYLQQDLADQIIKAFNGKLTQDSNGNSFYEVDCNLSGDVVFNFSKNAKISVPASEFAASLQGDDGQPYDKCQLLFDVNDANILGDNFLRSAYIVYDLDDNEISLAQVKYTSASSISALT
In short: (§1)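 SAP2 protease (1 µg/mL solution) incubated with inhibitor in 0.05% (w/v) BSA, 50 mM sodium citrate pH 3.2, 30 min at 37 °C. Reaction stopped with 10% TCA, kept on ice 30 min, then centrifuged. Supernatant A280 read against a BSA-in-citrate blank. ΔOD per minute measured at inhibitor levels of 5, 1 and 0.1 µM and 5, 1 and 0.1 nM. Pepstatin A run as reference at the same concentrations.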

O=C([C@@H]1O[C@H]2CN(Cc3ccccc3)C(=O)[C@@H]1O2)N1CCCCC1 was tested, and the Ratio IC50 was 3.

The compounds below were run against T1, Secreted aspartic protease 2 (assay: Inhibition of candida albicans SAP2).
In short: as §1

CCCCNC(=O)[C@H](C[C@H](O)[C@H](CC1CCCCC1)NC(=O)[C@H](CCCC)N1CCN(C(=O)N2CCN(C)CC2)[C@H](Cc2ccccc2)C1=O)C(C)C gave a Ki of 12 nM.
